Legend:
[1] = biological target: T1, Human immunodeficiency virus type 1 protease (Human immunodeficiency virus 1, UniProt Q72874); experiment: (§1) Inhibitory activity against HIV PR in HIV-1 infected CEM-SS cell lines; format: cell-based
[2] = biological target: Human immunodeficiency virus type 1 protease (Human immunodeficiency virus 1) (UniProt Q72874); experiment: as §1; format: cell-based; settings: concentration not given here
Method in brief: (§2)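 Antiviral activity in HIV-1-infected CEM cells, read out by a cell viability assay run to a previously described method. Compounds were tested across a dose range, and the antiviral IC50 was taken from the dose-response curve.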

[3] = biological target: Human immunodeficiency virus type 1 protease (Human immunodeficiency virus 1) (UniProt Q72874); experiment: Inhibitory activity against HIV PR in HIV-1 infected CEM-SS cell lines; activity @ 200 uM
[4] = biological target: T1, Human immunodeficiency virus type 1 protease; experiment: as §1; format: cell-based; method in brief: as §2; remark: listed apart in the source
[5] = biological target: Human immunodeficiency virus type 1 protease (Human immunodeficiency virus 1) (UniProt Q72874); experiment: Inhibitory activity against HIV-1 PR in HIV-1 infected CEM-SS cell lines; activity @ 10 uM; format: cell-based
[6] = biological target: Human immunodeficiency virus type 1 protease (Human immunodeficiency virus 1) (UniProt Q72874); experiment: Inhibitory activity against HIV-1 PR in HIV-1 infected CEM-SS cell lines; activity @ 10 uM

| Compound | Ki [1] [µM] | IC50 [4] [µM] | further results |
| --- | --- | --- | --- |
| CC(C)(C)NC(=O)c1ccccc1CCC(O)Cc1ccccc1C(=O)NC(C)(C)C (stereo not drawn) | 24 | – | – |
| CC(C)(C)NC(=O)c1c(CC[C@H](O)Cc2ccc3ccccc3c2C(=O)NC(C)(C)C)ccc2ccccc12 | 0.48 | – | – |
| CC(C)(C)NC(=O)c1c(CCC(O)Cc2ccc3ccccc3c2C(=O)NC(C)(C)C)ccc2ccccc12 (stereo not drawn) | 1.4 | – | – |
| CC(C)(C)NC(=O)c1ccccc1CCC(O)CN1CCCCC1C(=O)NC(C)(C)C (stereo in doubt; 12) | – | – | inhibition [2]: 35% |
| CC(C)(C)NC(=O)c1ccccc1/C=C/C(O)Cc1ccccc1C(=O)NC(C)(C)C (stereo not drawn) | – | – | inhibition [3]: 40% |
| CC(C)N1CCC(CC(O)CCc2ccccc2C(=O)NC(C)(C)C)=C(C(=O)NC(C)(C)C)C1 (stereo not drawn) | – | 70 | – |
| CC(C)(C)NC(=O)c1ccccc1CC[C@H](O)CN1CCC[C@H]1C(=O)NC(C)(C)C | – | – | inhibition [5]: 10% |
| CC(C)(C)NC(=O)c1ccccc1CCC(O)Cc1ccc2ccccc2c1C(=O)NC(C)(C)C (stereo not drawn) | 2.2 | – | – |
| CC(C)(C)NC(=O)c1ccccc1CC[C@@H](O)CN1CCC[C@H]1C(=O)NC(C)(C)C | – | – | inhibition [6]: 10% |
| CC(C)(C)NC(=O)c1ccccc1SCC(O)c1ccccc1C(=O)NC(C)(C)C (stereo not drawn) | – | > 200 | – |
| CC(C)(C)NC(=O)c1c(CC[C@@H](O)Cc2ccc3ccccc3c2C(=O)NC(C)(C)C)ccc2ccccc12 | 25 | – | – |
| CC(C)(C)NC(=O)c1cc(C(C)(C)C)ccc1CCC(O)Cc1ccc2ccccc2c1C(=O)NC(C)(C)C (stereo not drawn) | 1.2 | – | – |
| CC(C)(C)NC(=O)c1ccccc1SCC(O)Cc1ccc2ccccc2c1C(=O)NC(C)(C)C (stereo not drawn) | – | 25 | – |
| CC(C)(C)NC(=O)c1ccccc1C#CC(O)Cc1ccccc1C(=O)NC(C)(C)C (stereo not drawn) | – | 200 | – |
| CC(C)(C)NC(=O)c1ccccc1CC(O)CSc1ccccc1C(=O)NC(C)(C)C (stereo not drawn) | 83 | – | – |
| CC(C)(C)NC(=O)c1ccccc1CC(O)CSc1ccccc1NC(=O)C(C)(C)C (stereo not drawn) | – | > 200 | – |
| CC(C)(C)NC(=O)c1ccccc1CCC(O)CN1CCCCC1C(=O)NC(C)(C)C (stereo in doubt; 11) | – | – | inhibition [2]: 20% |
| CC(C)(C)NC(=O)c1cc(C(C)(C)C)ccc1CCC(O)Cc1ccc(C(C)(C)C)cc1C(=O)NC(C)(C)C (stereo not drawn) | – | 7 | – |

From ChEMBL document CHEMBL1129728, “Structure-based design and synthesis of substituted 2-butanols as nonpeptidic inhibitors of HIV protease: secondary amide series” (J Med Chem, 1996)
